Test results reported in ChEMBL document CHEMBL3286200, “Design and green synthesis of 2-(diarylalkyl)aminobenzothiazole derivatives and their dual activities as angiotensin converting enzyme inhibitors and calcium channel blockers” (Eur J Med Chem, 2014).
Activity calls are given as the source filed them. No cut-off for these calls is given here.

Biological target: T1, Angiotensin-converting enzyme (Oryctolagus cuniculus) (UniProt P12822)
T1 sequence (whole entry): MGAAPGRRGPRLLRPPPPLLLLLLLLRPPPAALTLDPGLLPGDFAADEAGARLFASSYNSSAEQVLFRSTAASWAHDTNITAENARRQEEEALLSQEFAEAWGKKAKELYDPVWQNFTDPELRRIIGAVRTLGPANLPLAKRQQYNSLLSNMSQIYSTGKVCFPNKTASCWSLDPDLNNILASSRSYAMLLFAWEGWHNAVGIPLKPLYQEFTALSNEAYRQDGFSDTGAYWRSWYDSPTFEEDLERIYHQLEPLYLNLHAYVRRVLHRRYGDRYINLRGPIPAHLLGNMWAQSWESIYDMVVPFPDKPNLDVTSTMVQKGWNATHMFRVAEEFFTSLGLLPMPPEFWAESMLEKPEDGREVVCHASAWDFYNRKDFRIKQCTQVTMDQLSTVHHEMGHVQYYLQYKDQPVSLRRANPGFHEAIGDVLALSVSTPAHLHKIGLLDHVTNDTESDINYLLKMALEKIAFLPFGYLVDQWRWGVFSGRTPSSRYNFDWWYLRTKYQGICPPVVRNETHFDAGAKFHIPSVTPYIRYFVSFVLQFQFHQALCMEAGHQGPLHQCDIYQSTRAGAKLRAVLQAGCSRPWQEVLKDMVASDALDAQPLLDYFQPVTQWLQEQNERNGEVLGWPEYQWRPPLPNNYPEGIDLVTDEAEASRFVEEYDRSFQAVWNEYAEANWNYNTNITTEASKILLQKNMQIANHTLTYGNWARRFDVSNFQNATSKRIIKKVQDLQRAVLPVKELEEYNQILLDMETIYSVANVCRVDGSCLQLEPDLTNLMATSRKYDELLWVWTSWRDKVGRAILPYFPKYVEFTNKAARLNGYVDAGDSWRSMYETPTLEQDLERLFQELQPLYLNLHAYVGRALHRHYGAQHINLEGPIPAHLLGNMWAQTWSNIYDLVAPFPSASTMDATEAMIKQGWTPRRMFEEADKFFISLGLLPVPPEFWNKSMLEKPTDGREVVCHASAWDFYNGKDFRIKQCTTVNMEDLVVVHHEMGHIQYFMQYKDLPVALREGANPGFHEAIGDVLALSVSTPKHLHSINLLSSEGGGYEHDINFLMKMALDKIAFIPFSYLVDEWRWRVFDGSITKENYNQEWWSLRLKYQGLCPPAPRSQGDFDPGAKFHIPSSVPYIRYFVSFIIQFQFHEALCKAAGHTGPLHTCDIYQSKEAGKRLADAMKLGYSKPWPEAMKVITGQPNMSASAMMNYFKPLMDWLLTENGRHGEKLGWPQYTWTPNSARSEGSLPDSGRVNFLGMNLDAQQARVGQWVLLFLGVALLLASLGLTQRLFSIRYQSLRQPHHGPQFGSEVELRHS
Assay: Inhibition of rabbit lung ACE assessed as inhibition of hippuryl-histidyl-leucine substrate hydrolysis at 1 uM pretreated for 10 mins followed by addition of 5 mM HHL substrate for 30 mins measured as hippuric acid release
Method in brief: (§1)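 Reaction started with […] of 5 mM HHL; released hippuric acid read as yellow colour at 410 nm. Inhibition% = 100 − (T/C)×100; IC50 from percentage-inhibition versus concentration curves.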
In the case of `COc1ccc(C(Nc2nc3c(Cl)cccc3s2)c2c(O)ccc3ccccc23)cc1` (stereo not given), the inhibition is reported as 80.1%.
Compound `COc1ccc(C(Nc2nc3ccccc3s2)c2c(O)ccc3ccccc23)cc1` (stereo not given) has an inhibition of 61.8%.

Biological target: T2, Angiotensin-converting enzyme (Oryctolagus cuniculus, UniProt P12822)
T2 sequence (P12822 whole entry): T1 sequence (whole entry)
Assay: Inhibition of rabbit lung ACE assessed as inhibition of hippuryl-histidyl-leucine substrate hydrolysis pretreated for 10 mins followed by addition of 5 mM HHL substrate for 30 mins measured as hippuric acid release
Method in brief: as §1
In the case of `COc1ccc(C(Nc2nc3c(Cl)cccc3s2)c2c(O)ccc3ccccc23)cc1` (stereo not given), the IC50 is reported as 0.607 µM.
For `O=C(/C=C/c1ccc(O)c(O)c1)c1ccc(O)cc1O` [BUTEIN], the IC50 was 730 µM.
Compound `COc1ccc(C(Nc2nc3ccccc3s2)c2c(O)ccc3ccccc23)cc1` (stereo not given) has an IC50 of 0.837 µM.

Species: Rattus norvegicus
Assay: Inhibition of voltage-dependent calcium channel in Sprague-Dawley rat thoracic aorta assessed as inhibition of CaCl2-induced contraction at […] by isometric force transducer
Assay type: tissue-based
Method in brief: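 Isolated rat aortic rings hung on steel hooks in a water-jacketed organ bath of oxygenated KHB at 37 °C. Resting tension 1 g, equilibration about 30 min. Rings precontracted with […], with buffer changed every 15 min. Tissue preincubated with test agent, then cumulative calcium concentration–response curve (10^-3 to 10^-1 M) recorded as isometric tension.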
For `COC(=O)C1=C(C)NC(C)=C(C(=O)OC)C1c1ccccc1[N+](=O)[O-]`, the inhibition was “Active”.

Species: Rattus norvegicus
Assay: (§2) Inhibition of voltage-dependent calcium channel in Sprague-Dawley rat thoracic aorta assessed as inhibition of CaCl2-induced contraction by isometric force transducer
Assay type: tissue-based
Method in brief: (§3)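 Rat aortic rings held at 37 °C in 25 mL oxygenated KHB in an organ bath, under 1 g resting tension, equilibrated about 30 min. Isometric tension recorded by force transducer. Initial contraction with phenylephrine 1 mM, buffer changed every 15 min. After preincubation with test agent, a cumulative calcium concentration-response curve (10^-3 to 10^-1 M) was recorded.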
With `N#Cc1ccc(C(Nc2nc3ccccc3s2)c2c(O)ccc3ccccc23)cc1` (stereo not given) the inhibition was “Dose-dependent effect”.
With `Oc1ccc2ccccc2c1C(Nc1nc2ccccc2s1)c1ccc(C(F)(F)F)cc1` (stereo not given) the inhibition was “Dose-dependent effect”.
For `COc1ccc(C(Nc2nc3c(Cl)cccc3s2)c2c(O)ccc3ccccc23)cc1` (stereo not given), the inhibition was “Dose-dependent effect”.
For `Oc1ccc2ccccc2c1C(Nc1nc2ccccc2s1)c1ccc(F)cc1` (stereo not given), the inhibition was “Dose-dependent effect”.
In the case of `Oc1ccc2ccccc2c1C(Nc1nc2ccccc2s1)c1ccc(Cl)cc1Cl` (stereo not given), the inhibition is reported as “Dose-dependent effect”.
For `Oc1ccc2ccccc2c1C(Nc1nc2ccccc2s1)c1cccc(Cl)c1Cl` (stereo not given), the inhibition was “Dose-dependent effect”.
For `COc1ccc(C(Nc2nc3ccccc3s2)c2c(O)ccc3ccccc23)cc1OC` (stereo not given), the inhibition was “Dose-dependent effect”.
For `CN(C)c1ccc(C(Nc2nc3ccccc3s2)c2c(O)ccc3ccccc23)cc1` (stereo not given), the inhibition was “Dose-dependent effect”.
For `Oc1ccc2ccccc2c1C(Nc1nc2c(Cl)cccc2s1)c1ccc(Cl)c(Cl)c1` (stereo not given), the inhibition was “Dose-dependent effect”.
For `Cc1cccc2sc(NC(c3ccc(Cl)c(Cl)c3)c3c(O)ccc4ccccc34)nc12` (stereo not given), the inhibition was “Dose-dependent effect”.
For `Cc1ccc(C(Nc2nc3ccccc3s2)c2c(O)ccc3ccccc23)cc1` (stereo not given), the inhibition was “Dose-dependent effect”.
In the case of `CN(C)c1ccc(C(Nc2nc3c(Cl)cccc3s2)c2c(O)ccc3ccccc23)cc1` (stereo not given), the inhibition is reported as “Dose-dependent effect”.
For `Oc1ccc2ccccc2c1C(Nc1nc2ccccc2s1)c1ccc2ccccc2c1` (stereo not given), the inhibition was “Dose-dependent effect”.
In the case of `Oc1ccc2ccccc2c1C(Nc1nc2ccccc2s1)c1cccc(Br)c1` (stereo not given), the inhibition is reported as “Dose-dependent effect”.
With `Oc1ccc2ccccc2c1C(Nc1nc2ccccc2s1)c1ccccc1Cl` (stereo not given) the inhibition was “Dose-dependent effect”.
With `Oc1ccc2ccccc2c1C(Nc1nc2ccc(Cl)cc2s1)c1ccc(Br)cc1` (stereo not given) the inhibition was “Dose-dependent effect”.
For `Oc1ccc2ccccc2c1C(Nc1nc2c(Cl)cccc2s1)c1cccc(Oc2ccccc2)c1` (stereo not given), the inhibition was “Dose-dependent effect”.
In the case of `Cc1ccc(C(Nc2nc3c(Cl)cccc3s2)c2c(O)ccc3ccccc23)cc1` (stereo not given), the inhibition is reported as “Dose-dependent effect”.
For `Oc1ccc2ccccc2c1C(Nc1nc2ccc(Cl)cc2s1)c1ccc(Cl)c(Cl)c1` (stereo not given), the inhibition was “Dose-dependent effect”.
For `Oc1ccc2ccccc2c1C(Nc1nc2ccccc2s1)c1ccc(Br)cc1` (stereo not given), the inhibition was “Dose-dependent effect”.
With `Oc1ccc2ccccc2c1C(Nc1nc2c(Cl)cccc2s1)c1cccc(Cl)c1` (stereo not given) the inhibition was “Dose-dependent effect”.
For `Oc1ccc2ccccc2c1C(Nc1nc2ccc(Cl)cc2s1)c1ccccc1` (stereo not given), the inhibition was “Dose-dependent effect”.
In the case of `Oc1ccc2ccccc2c1C(Nc1nc2ccccc2s1)c1ccc(Cl)cc1` (stereo not given), the inhibition is reported as “Dose-dependent effect”.
For `Oc1ccc2ccccc2c1C(Nc1nc2c(Cl)cccc2s1)c1ccc(F)cc1` (stereo not given), the inhibition was “Dose-dependent effect”.
For `CC(C)c1ccc(C(Nc2nc3ccccc3s2)c2c(O)ccc3ccccc23)cc1` (stereo not given), the inhibition was “Dose-dependent effect”.
For `Oc1ccc2ccccc2c1C(Nc1nc2ccccc2s1)c1ccc(Cl)c(Cl)c1` (stereo not given), the inhibition was “Dose-dependent effect”.
In the case of `COc1cc(C(Nc2nc3c(Cl)cccc3s2)c2c(O)ccc3ccccc23)cc(OC)c1OC` (stereo not given), the inhibition is reported as “Dose-dependent effect”.
In the case of `COc1ccc(C(Nc2nc3ccccc3s2)c2c(O)ccc3ccccc23)c(OC)c1` (stereo not given), the inhibition is reported as “Dose-dependent effect”.
For `Oc1ccc2ccccc2c1C(Nc1nc2c(Cl)cccc2s1)c1ccc(Cl)cc1Cl` (stereo not given), the inhibition was “Dose-dependent effect”.
For `Cc1ccc(C(Nc2nc3ccc(Cl)cc3s2)c2c(O)ccc3ccccc23)cc1` (stereo not given), the inhibition was “Dose-dependent effect”.
With `Oc1ccc2ccccc2c1C(Nc1nc2ccccc2s1)c1cccc(Cl)c1` (stereo not given) the inhibition was “Dose-dependent effect”.
For `CC(c1ccccc1)C(Nc1nc2ccccc2s1)c1c(O)ccc2ccccc12` (stereo not given), the inhibition was “Dose-dependent effect”.
In the case of `Oc1ccc2ccccc2c1C(Nc1nc2ccccc2s1)c1cc(F)ccc1Br` (stereo not given), the inhibition is reported as “Dose-dependent effect”.
In the case of `COc1cc(C(Nc2nc3ccccc3s2)c2c(O)ccc3ccccc23)cc(OC)c1OC` (stereo not given), the inhibition is reported as “Dose-dependent effect”.
With `Oc1ccc2ccccc2c1C(Nc1nc2c(Cl)cccc2s1)c1ccccc1` (stereo not given) the inhibition was “Dose-dependent effect”.
For `Oc1ccc2ccccc2c1C(Nc1nc2ccccc2s1)c1ccc(F)c(F)c1` (stereo not given), the inhibition was “Dose-dependent effect”.
For `COc1ccc(C(Nc2nc3ccccc3s2)c2c(O)ccc3ccccc23)cc1` (stereo not given), the inhibition was “Dose-dependent effect”.
For `Oc1ccc2ccccc2c1C(Nc1nc2c(Cl)cccc2s1)c1ccc(Br)cc1` (stereo not given), the inhibition was “Dose-dependent effect”.
With `Oc1ccc2ccccc2c1C(Nc1nc2c(Cl)cccc2s1)c1ccc2ccccc2c1` (stereo not given) the inhibition was “Dose-dependent effect”.
With `Oc1ccc2ccccc2c1C(Nc1nc2ccccc2s1)c1ccccc1` (stereo not given) the inhibition was “Dose-dependent effect”.
With `Oc1ccc2ccccc2c1C(Nc1nc2ccccc2s1)c1cccc(F)c1` (stereo not given) the inhibition was “Dose-dependent effect”.
With `Oc1ccc2ccccc2c1C(Nc1nc2ccccc2s1)c1cccc(Oc2ccccc2)c1` (stereo not given) the inhibition was “Dose-dependent effect”.

System: not listed separately
Assay: as §2
Assay type: tissue-based
Method in brief: as §3
For `COc1ccc(C(Nc2nc3c(Cl)cccc3s2)c2c(O)ccc3ccccc23)cc1` (stereo not given), the IC50 was 50 µM.
`COc1ccc(C(Nc2nc3ccccc3s2)c2c(O)ccc3ccccc23)cc1` (stereo not given) showed an IC50 of 3 µM.
